In ChEMBL document CHEMBL4014306, “Pyrazolopyrimidines as Potent Stimulators for Transient Receptor Potential Canonical 3/6/7 Channels” (J Med Chem, 2017):
Calls of active or inactive are those of the source. The calls are words filed in the database; no cut-off is given here.

How the values were obtained:
[1] = target: T1, Short transient receptor potential channel 4 (Mus musculus) (UniProt Q9QUQ5); experiment: Agonist activity at mouse TRPC4beta expressed in HEK293 cells co-expressing MOR assessed as induction of membrane depolarization at 33 uM measured for 2.5 mins by FLIPR membrane potential dye-based fluorescence assay; format: cell-based
T1 sequence (whole entry): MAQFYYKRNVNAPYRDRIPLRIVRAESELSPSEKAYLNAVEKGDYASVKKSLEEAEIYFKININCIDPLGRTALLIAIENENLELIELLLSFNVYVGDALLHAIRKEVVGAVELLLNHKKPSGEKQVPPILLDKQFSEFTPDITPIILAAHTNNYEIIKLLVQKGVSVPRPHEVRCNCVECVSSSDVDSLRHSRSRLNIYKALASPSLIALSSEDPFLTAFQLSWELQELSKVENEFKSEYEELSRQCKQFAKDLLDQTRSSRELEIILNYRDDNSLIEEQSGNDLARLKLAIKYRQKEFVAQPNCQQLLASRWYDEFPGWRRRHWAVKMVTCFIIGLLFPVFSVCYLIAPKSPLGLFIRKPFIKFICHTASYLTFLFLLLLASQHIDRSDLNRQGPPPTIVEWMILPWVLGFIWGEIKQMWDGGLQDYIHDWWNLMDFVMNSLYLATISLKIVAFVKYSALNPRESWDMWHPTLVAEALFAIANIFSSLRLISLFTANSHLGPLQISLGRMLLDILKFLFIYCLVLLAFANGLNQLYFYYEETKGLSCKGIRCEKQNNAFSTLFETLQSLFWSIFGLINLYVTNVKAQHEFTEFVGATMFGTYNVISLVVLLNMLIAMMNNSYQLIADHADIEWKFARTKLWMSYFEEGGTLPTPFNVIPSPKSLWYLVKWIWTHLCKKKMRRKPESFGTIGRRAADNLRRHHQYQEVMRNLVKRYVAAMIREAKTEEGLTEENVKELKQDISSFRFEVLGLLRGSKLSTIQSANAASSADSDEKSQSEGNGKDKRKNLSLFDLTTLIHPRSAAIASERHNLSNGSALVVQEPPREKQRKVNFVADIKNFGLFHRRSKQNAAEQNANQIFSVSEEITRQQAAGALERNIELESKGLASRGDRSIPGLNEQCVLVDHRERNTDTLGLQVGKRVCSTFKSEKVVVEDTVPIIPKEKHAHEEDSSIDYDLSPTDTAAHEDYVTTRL

[2] = target: Transient receptor potential cation channel subfamily M member 8 (Mus musculus) (UniProt Q8R4D5); experiment: Inhibition of mouse TRPM8 expressed in HEK293 cells assessed as decrease in menthol-evoked increase in intracellular calcium level at 22 uM preincubated for 2 mins followed by menthol addition measured for 2.5 mins by Fluo8-AM dye-based fluorescence assay relative to control
Sequence of Transient receptor potential cation channel subfamily M member 8 (Mus musculus) (Q8R4D5 whole entry): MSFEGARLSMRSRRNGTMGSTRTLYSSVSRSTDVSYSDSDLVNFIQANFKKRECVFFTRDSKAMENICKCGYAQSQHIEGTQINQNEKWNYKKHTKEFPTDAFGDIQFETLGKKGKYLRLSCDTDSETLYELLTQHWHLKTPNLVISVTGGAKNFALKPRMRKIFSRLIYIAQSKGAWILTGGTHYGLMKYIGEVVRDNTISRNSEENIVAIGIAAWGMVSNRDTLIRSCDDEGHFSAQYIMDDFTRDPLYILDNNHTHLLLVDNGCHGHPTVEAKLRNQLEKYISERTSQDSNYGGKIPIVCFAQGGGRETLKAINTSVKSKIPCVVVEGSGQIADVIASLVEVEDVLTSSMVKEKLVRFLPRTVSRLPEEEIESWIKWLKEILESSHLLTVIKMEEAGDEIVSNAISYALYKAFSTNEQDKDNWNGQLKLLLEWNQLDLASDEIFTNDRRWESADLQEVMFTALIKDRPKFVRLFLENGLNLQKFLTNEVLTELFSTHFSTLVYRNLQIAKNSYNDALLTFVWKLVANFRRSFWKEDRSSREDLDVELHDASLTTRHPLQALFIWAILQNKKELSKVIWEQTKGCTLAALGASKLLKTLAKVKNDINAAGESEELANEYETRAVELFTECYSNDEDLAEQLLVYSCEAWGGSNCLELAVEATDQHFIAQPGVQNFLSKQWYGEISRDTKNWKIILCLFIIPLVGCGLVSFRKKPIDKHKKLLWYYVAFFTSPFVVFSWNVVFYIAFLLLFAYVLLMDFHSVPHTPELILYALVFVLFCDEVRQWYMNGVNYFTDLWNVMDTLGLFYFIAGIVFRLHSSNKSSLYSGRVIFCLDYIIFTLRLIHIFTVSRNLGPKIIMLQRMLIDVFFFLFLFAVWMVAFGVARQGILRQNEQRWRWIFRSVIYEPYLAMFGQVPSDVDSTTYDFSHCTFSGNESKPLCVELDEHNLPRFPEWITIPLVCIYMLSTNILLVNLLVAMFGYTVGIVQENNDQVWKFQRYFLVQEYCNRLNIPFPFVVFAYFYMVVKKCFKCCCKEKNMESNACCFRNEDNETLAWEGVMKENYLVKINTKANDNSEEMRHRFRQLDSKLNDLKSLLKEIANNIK

[3] = target: T2, Short transient receptor potential channel 4 (Mus musculus, UniProt Q9QUQ5); experiment: Antagonist activity at mouse TRPC4beta expressed in HEK293 cells co-expressing MOR decrease in DAMGO-evoked intracellular calcium level by Fluo-8-AM dye-based fluorescence assay; format: cell-based
T2 sequence (Q9QUQ5 whole entry): T1 sequence (whole entry)
In short: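 MOR/TRPC4β HEK293 cells loaded with Ca2+ dye. Compound given before 1 μM DAMGO. IC50 estimated from one experiment in triplicate.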

[4] = target: T3, Short transient receptor potential channel 6 (Mus musculus, UniProt Q61143); experiment: Agonist activity at mouse TRPC6 expressed in HEK293 cells co-expressing Gq11-PLCbeta fused M5 receptor assessed as peak current changes at +80 mV by whole cell patch-clamp method; format: cell-based
T3 sequence (Q61143 whole entry): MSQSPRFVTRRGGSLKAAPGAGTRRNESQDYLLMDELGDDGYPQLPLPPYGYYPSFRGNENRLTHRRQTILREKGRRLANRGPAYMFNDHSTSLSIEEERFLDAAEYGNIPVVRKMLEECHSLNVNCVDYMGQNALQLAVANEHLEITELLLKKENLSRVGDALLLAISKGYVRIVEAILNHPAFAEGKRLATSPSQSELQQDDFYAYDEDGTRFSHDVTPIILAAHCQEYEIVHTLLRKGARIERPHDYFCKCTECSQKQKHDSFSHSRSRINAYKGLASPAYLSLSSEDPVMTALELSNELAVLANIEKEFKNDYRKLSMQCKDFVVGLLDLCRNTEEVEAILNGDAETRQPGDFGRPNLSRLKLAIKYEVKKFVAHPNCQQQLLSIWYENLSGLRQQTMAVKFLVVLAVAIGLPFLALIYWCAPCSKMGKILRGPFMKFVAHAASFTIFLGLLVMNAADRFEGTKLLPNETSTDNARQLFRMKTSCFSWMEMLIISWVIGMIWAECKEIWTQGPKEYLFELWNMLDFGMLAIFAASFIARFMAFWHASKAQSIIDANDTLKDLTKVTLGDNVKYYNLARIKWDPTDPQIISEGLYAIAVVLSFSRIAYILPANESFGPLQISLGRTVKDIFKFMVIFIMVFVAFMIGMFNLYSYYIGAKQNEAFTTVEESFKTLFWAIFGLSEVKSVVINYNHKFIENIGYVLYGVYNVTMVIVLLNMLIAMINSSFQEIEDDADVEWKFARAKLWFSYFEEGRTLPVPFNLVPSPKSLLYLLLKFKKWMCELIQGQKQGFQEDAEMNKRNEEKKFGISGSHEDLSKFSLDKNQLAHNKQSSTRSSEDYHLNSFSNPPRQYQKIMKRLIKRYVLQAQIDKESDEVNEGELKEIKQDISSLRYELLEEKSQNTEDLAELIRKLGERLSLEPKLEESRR
In short: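 Whole-cell patch clamp of TRPC6/M5 HEK293 cells. Pipette solution: 110 CsCl, 10 BAPTA, 4.77 CaCl2 (400 nM free Ca2+), pH 7.2. Bath at 0.1 mM Ca2+, pH 7.4. Ramps from +100 to −100 mV (100 ms) every 1 s from a 0 mV holding potential. Concentrations of 0.1–100 μM applied consecutively by perfusion. EC50 from currents at +80 mV.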

Cc1nn2c(O)cc(C3CCN(C(=O)OCc4ccccc4)CC3)nc2c1-c1ccc(F)cc1
Activity [1]: inactive | inhibition [2]: 35% | IC50 [3]: Not Active | EC50 [4]: 3.24 µM

CCOC(=O)N1CCC(c2cc(O)n3nc(C)c(-c4ccc(C(F)(F)F)cc4)c3n2)CC1
Activity [1]: inactive | inhibition [2]: 17% | IC50 [3]: Not Active | EC50 [4]: 0.89 µM

CCOC(=O)N1CCC(c2cc(O)n3nc(C)c(-c4ccc(F)cc4)c3n2)CC1
Activity [1]: inactive | inhibition [2]: 22% | IC50 [3]: Not Active | EC50 [4]: 2.5 to 6.28 µM

Cc1nn2c(O)cc(C3CCN(C(=O)OCc4ccccc4)CC3)nc2c1-c1ccc(Cl)cc1
Activity [1]: inactive | IC50 [3]: Not Active | EC50 [4]: 2.05 µM
